Measured values of several laboratories.
Lines come from different studies, so protocols differ.
Read-out: cell growth or viability

O=C1CCC(N2C(=O)c3cccc4c(Cc5cnn(C6CCN(C(=O)C7(O)CCC7)CC6)c5)ccc2c34)C(=O)N1 (centres unmarked)
IC50 (NCI-H929): 7e-06 µM

S=P1(C2CCCCC2)CCCCC1
IC50 (HCT-116; MTT; 72 h): > 100 µM

C#CCn1c(C(=O)/C=C/c2ccc(F)cc2)nc2ccccc21
IC50 (HCT-116; LDH; 48 h): 6.51 µM

Fc1ccc2c(-c3nc(Cc4ccccc4)cs3)nn(Cc3ccc(Cl)cc3Cl)c2c1
IC50 (HCT-116; 48 h): 67.6 µM

N.N.[Cl][Pt][Cl]
IC50 (HCT-116; MTT; 72 h): 8.2 µM

N.N.[Cl][Pt][Cl]
IC50 (HCT-116; MTT; 24 h): 255 µM

N.N.[Cl][Pt][Cl]
IC50 (SK-OV-3; MTT; 72 h): 43.8 µM

N.N.[Cl][Pt][Cl]
IC50 (HCT-116; MTT; 48 h): 13.3 µM

N.N.[Cl][Pt][Cl]
inhibition (WSUDLCL2; ATP luminescence; 10 µM; 72 h): 100%

O=C1[O][Pt]2([NH][C@@H]3CCCC[C@H]3[NH]2)[O]C1=O
IC50 (HCT-116; MTT): 0.8 µM

O=C(Nc1ccc(Cl)cc1)Nc1cccc(-c2cn(Cc3ccc(Br)cc3)nn2)c1
viability (PC-9; CCK-8; 50 µM; 72 h): 128%
